Measured values reported in ChEMBL document CHEMBL2331170, “Synthesis and biological evaluation of novel pyranochalcone derivatives as a new class of microtubule stabilizing agents” (Eur J Med Chem, 2013).
Calls of active or inactive are those of the source. The calls are words filed in the database; no cut-off is given here.

Columns and labels:
[1] = Cytotoxicity against human LO2 cells by MTT assay; format: cell-based; conditions: L02
Procedure, shortened: (§1)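 Log-phase cells were diluted to 40,000–50,000 cells/mL in medium with 10% FBS, 2 mM glutamine and antibiotics (37 °C, 5% CO₂). They were seeded in 96-well plates and treated with a range of doses. MTT was added for 4 h, the formazan was dissolved in DMSO, and absorbance was read at 590 nm.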

K562 = assay: Cytotoxicity against human K562 cells by MTT assay; format: functional, cell-based; procedure, shortened: as §1
A-375 = assay: Cytotoxicity against human A375 cells by MTT assay; format: functional, cell-based; procedure, shortened: as §1
HepG2 [2] = assay: Cytotoxicity against human HepG2 cells by MTT assay; format: functional, cell-based; procedure, shortened: as §1
HepG2 [3] = assay: Induction of microtubule polymerization in human HepG2 cells at 1 uM after 24 hrs by propidium iodide-FITC-based staining method
[4] = Cytotoxicity against human A2780S cells by MTT assay; format: functional, cell-based; conditions: A2780
NCI-H358 = assay: Cytotoxicity against human NCI-H358 cells by MTT assay; format: functional, cell-based
Bel-7402 = assay: Cytotoxicity against human Bel7402 cells by MTT assay; format: functional, cell-based
[5] = Cytotoxicity against mouse C26 cells by MTT assay; format: functional, cell-based
[6] = Ratio of taxol IC50 to compound IC50 for mouse C26 cells by MTT assay; format: functional
HepG2 [7] = assay: Cell cycle arrest in human HepG2 cells assessed as accumulation at G2/M phase at 0.2 uM after 24 hrs by flow cytometry (reference value: 17.07 %); format: functional
PC-3 = assay: Cytotoxicity against human PC3 cells by MTT assay; format: functional, cell-based
HepG2 [8] = assay: Effect on microtubule network in human HepG2 cells assessed as abnormal mitotic spindles at 1 uM after 24 hrs by propidium iodide-FITC-based staining method; format: cell-based
Procedure, shortened: (§2)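 HepG2 cells were treated with 1.0 μM for 24 h. They were washed in PBS, fixed in cold 4% PFA for 10 min and blocked for 1 h in 5% goat serum/0.3% Triton/PBS. Staining used monoclonal anti-α-tubulin overnight at 4 °C, then Alexa Fluor 488 anti-mouse IgG for 30 min at room temperature, with propidium iodide for DNA. Cells were imaged by fluorescence or confocal microscopy.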

DU-145 = assay: Cytotoxicity against human DU145 cells by MTT assay; format: functional, cell-based
SK-HEP1 = assay: Cytotoxicity against human SKHEP1 cells by MTT assay; format: functional, cell-based
MCF7 = assay: Cytotoxicity against human MCF7 cells by MTT assay; format: functional, cell-based
[9] = Cytotoxicity against human H460 cells by MTT assay; format: functional, cell-based; conditions: NCI-H460
HCT-15 = assay: Cytotoxicity against human HCT15 cells by MTT assay; format: functional, cell-based
SK-OV-3 = assay: Cytotoxicity against human SKOV3 cells by MTT assay; format: functional, cell-based
HepG2 [10] = assay: Effect on microtubule network in human HepG2 cells assessed as multiple tubulin bundles without chromosomes aligned at the metaphase plate with more dispersion of the chromosomes at 1 uM after 24 hrs by propidium iodide-FITC-based staining method; format: cell-based; procedure, shortened: as §2
HepG2 [11] = assay: Cell cycle arrest in human HepG2 cells assessed as accumulation at G2/M phase at 1 uM after 24 hrs by flow cytometry (reference value: 17.07 %); format: functional
HT-29 = assay: Cytotoxicity against human HT-29 cells by MTT assay; format: functional, cell-based
HepG2 [12] = assay: Cell cycle arrest in human HepG2 cells assessed as accumulation at G2/M phase at after 24 hrs by flow cytometry; format: functional, cell-based
[13] = Cytotoxicity against human ES2 cells by MTT assay; format: functional, cell-based; conditions: ES-2
[14] = Cytotoxicity against human MCF7/ADR cells by MTT assay; format: functional, cell-based; conditions: NCI/ADR-RES
HCT-8 = assay: Cytotoxicity against taxol-resistant human HCT8 cells by MTT assay; format: functional, cell-based
A2780 = assay: Cytotoxicity against taxol-resistant human A2780 cells by MTT assay; format: functional, cell-based
[15] = Cytotoxicity against human SPC-A1 cells by MTT assay; format: functional, cell-based; conditions: SPCA1

COc1ccc(/C=C/C(=O)c2ccc(OC)c3c2OC(C)(C)C=C3)cc1OCCO
IC50 [1]: > 10000 nM
IC50 (K562): > 10000 nM
IC50 (A-375): 9600 nM
IC50 (HepG2 [2]): > 10000 nM

COc1ccc(/C=C/C(=O)c2ccc(OC)c3c2OC(C)(C)C=C3)cc1OC(=O)C1CC1
IC50 [1]: > 10000 nM
IC50 (K562): 410 nM
IC50 (A-375): 380 nM
IC50 (HepG2 [2]): 220 nM

COc1ccc(/C=C/C(=O)c2ccc(OC)c3c2OC(C)(C)C=C3)cc1OC(=O)c1ccco1
IC50 [1]: > 10000 nM
IC50 (K562): 450 nM
IC50 (A-375): 680 nM
IC50 (HepG2 [2]): 370 nM

C=CCOc1cc(/C=C/C(=O)c2ccc(OC)c3c2OC(C)(C)C=C3)ccc1OC
IC50 [1]: > 20000 nM
IC50 (K562): > 10000 nM
IC50 (A-375): > 10000 nM
IC50 (HepG2 [2]): > 10000 nM

COc1ccc(/C=C/C(=O)c2ccc(OC)c3c2OC(C)(C)C=C3)cc1OC(=O)Cc1cccc(C(F)(F)F)c1
IC50 [1]: > 10000 nM
IC50 (K562): 290 nM
IC50 (A-375): 480 nM
IC50 (HepG2 [2]): 570 nM

COc1ccc(/C=C/C(=O)c2ccc(OC)c3c2OC(C)(C)C=C3)cc1OCCCN(C)C
IC50 [1]: 8600 nM
IC50 (K562): 2920 nM
IC50 (A-375): 4100 nM
IC50 (HepG2 [2]): 5550 nM

COc1ccc(/C=C/C(=O)c2ccc(OC)c3c2OC(C)(C)C=C3)cc1OCC=C(C)C
IC50 [1]: > 10000 nM
IC50 (K562): > 10000 nM
IC50 (A-375): > 10000 nM
IC50 (HepG2 [2]): > 10000 nM

COc1ccc(/C=C/C(=O)Oc2cc(/C=C/C(=O)c3ccc(OC)c4c3OC(C)(C)C=C4)ccc2OC)cc1
IC50 [1]: 18000 nM
IC50 (K562): 380 nM
IC50 (A-375): 2630 nM
IC50 (HepG2 [2]): 430 nM

COc1ccc(/C=C/C(=O)c2ccc(OC)c3c2OC(C)(C)C=C3)cc1OS(C)(=O)=O
IC50 [1]: > 10000 nM
IC50 (K562): 9240 nM
IC50 (A-375): > 10000 nM
IC50 (HepG2 [2]): 9180 nM

COc1ccc(/C=C/C(=O)c2ccc(OC)c3c2OC(C)(C)C=C3)cc1OC(=O)Cc1ccc(Cl)c(Cl)c1
IC50 [1]: > 10000 nM
IC50 (K562): 430 nM
IC50 (A-375): 700 nM
IC50 (HepG2 [2]): 600 nM

COc1ccc(/C=C/C(=O)c2ccc(OC)c3c2OC(C)(C)C=C3)cc1OS(=O)(=O)Cc1ccccc1
IC50 [1]: > 10000 nM
IC50 (K562): > 10000 nM
IC50 (A-375): > 10000 nM
IC50 (HepG2 [2]): > 10000 nM

C=CC(=O)Oc1cc(/C=C/C(=O)c2ccc(OC)c3c2OC(C)(C)C=C3)ccc1OC
IC50 [1]: > 10000 nM
IC50 (K562): 300 nM
IC50 (A-375): 390 nM
IC50 (HepG2 [2]): 160 nM

COc1ccc(/C=C/C(=O)c2ccc(OC)c3c2OC(C)(C)C=C3)cc1OC(=O)C(C)C
IC50 [1]: > 10000 nM
IC50 (K562): 570 nM
IC50 (A-375): 310 nM
IC50 (HepG2 [2]): 250 nM

COc1ccc(/C=C/C(=O)c2ccc(OC)c3c2OC(C)(C)C=C3)cc1OC(=O)CCl
IC50 [1]: > 10000 nM
IC50 (K562): 400 nM
IC50 (A-375): 450 nM
IC50 (HepG2 [2]): 120 nM

COc1cccc(C(=O)Oc2cc(/C=C/C(=O)c3ccc(OC)c4c3OC(C)(C)C=C4)ccc2OC)c1
IC50 [1]: > 10000 nM
IC50 (K562): 790 nM
IC50 (A-375): 800 nM
IC50 (HepG2 [2]): 870 nM

COc1ccc(/C=C/C(=O)c2ccc(OC)c3c2OC(C)(C)C=C3)cc1OCCN1CCCCC1
IC50 [1]: 9150 nM
IC50 (K562): 2080 nM
IC50 (A-375): 3000 nM
IC50 (HepG2 [2]): 4400 nM

C#CCOc1cc(/C=C/C(=O)c2ccc(OC)c3c2OC(C)(C)C=C3)ccc1OC
IC50 [1]: > 10000 nM
IC50 (K562): > 10000 nM
IC50 (A-375): > 10000 nM
IC50 (HepG2 [2]): > 10000 nM

COc1ccc(/C=C/C(=O)c2ccc(OC)c3c2OC(C)(C)C=C3)cc1 [MILLEPACHINE]
IC50 [1]: > 20000 nM
IC50 (A-375): 3580 nM

COc1ccc(/C=C/C(=O)c2ccc(OC)c3c2OC(C)(C)C=C3)cc1OCCN1CCCC1
IC50 [1]: 9500 nM
IC50 (K562): 3050 nM
IC50 (A-375): 3810 nM
IC50 (HepG2 [2]): > 10000 nM

CCCCC(=O)Oc1cc(/C=C/C(=O)c2ccc(OC)c3c2OC(C)(C)C=C3)ccc1OC
IC50 [1]: > 10000 nM
Activity (HepG2 [3]): Active
IC50 [4]: 330 nM
IC50 (NCI-H358): 90 nM
IC50 (Bel-7402): > 2000 nM
IC50 [5]: 300 nM
Ratio IC50 [6]: 3
Activity (HepG2 [7]): 53.47%
IC50 (PC-3): 120 nM
Activity (HepG2 [8]): Active
IC50 (DU-145): 210 nM
IC50 (SK-HEP1): 600 nM
IC50 (MCF7): 250 nM
IC50 (K562): 240 nM
IC50 [9]: 5450 nM
IC50 (HCT-15): 100 nM
IC50 (SK-OV-3): 270 nM
Activity (HepG2 [10]): Active
Activity (HepG2 [11]): 69.18%
IC50 (HT-29): 190 nM
Activity (HepG2 [12]): Dose-dependent effect
IC50 [13]: 100 nM
IC50 [14]: 170 nM
IC50 (HCT-8): 2300 nM
IC50 (A-375): 220 nM
IC50 (A2780): 5920 nM
IC50 (HepG2 [2]): 100 nM
IC50 [15]: 18100 nM

COc1ccc(/C=C/C(=O)c2ccc(OC)c3c2OC(C)(C)C=C3)cc1OS(=O)(=O)c1ccc(C)cc1
IC50 [1]: > 10000 nM
IC50 (K562): 7850 nM
IC50 (A-375): 2400 nM
IC50 (HepG2 [2]): 3600 nM

COc1ccc(/C=C/C(=O)c2ccc(OC)c3c2OC(C)(C)C=C3)cc1OC(=O)c1ccc(Br)cc1
IC50 [1]: 8400 nM
IC50 (K562): 1110 nM
IC50 (A-375): 420 nM
IC50 (HepG2 [2]): 680 nM

COc1ccc(/C=C/C(=O)c2ccc(OC)c3c2OC(C)(C)C=C3)cc1OC(=O)CCCc1ccc(N(CCCl)CCCl)cc1
IC50 [1]: > 10000 nM
IC50 (K562): 470 nM
IC50 (A-375): 9200 nM
IC50 (HepG2 [2]): 700 nM

COc1ccc(/C=C/C(=O)c2ccc(OC)c3c2OC(C)(C)C=C3)cc1O
IC50 [1]: > 10000 nM
IC50 (K562): 630 nM
IC50 (A-375): 800 nM
IC50 (HepG2 [2]): 450 nM

COc1cc2c(c(OC)c1OC)-c1ccc(OC)c(=O)cc1[C@@H](NC(C)=O)CC2 [COLCHICINE]
IC50 [4]: 20 nM
IC50 (NCI-H358): 20 nM
IC50 (Bel-7402): 1310 nM
IC50 [5]: 1720 nM
IC50 (PC-3): 40 nM
IC50 (DU-145): 300 nM
IC50 (SK-HEP1): 170 nM
IC50 (MCF7): 290 nM
IC50 [9]: 27000 nM
IC50 (HCT-15): 80 nM
IC50 (SK-OV-3): 120 nM
IC50 (HT-29): 20 nM
IC50 [13]: 90 nM
IC50 [14]: 3120 nM
IC50 (HCT-8): 11800 nM
IC50 (A2780): > 20000 nM
IC50 [15]: 80000 nM

COc1ccc(/C=C/C(=O)c2ccc(OC)c3c2OC(C)(C)C=C3)cc1OCCN1CCOCC1
IC50 [1]: > 10000 nM
IC50 (K562): 8350 nM
IC50 (A-375): 8200 nM
IC50 (HepG2 [2]): > 10000 nM
